Source: ChEMBL document CHEMBL4130635, “2,4-Diaminoquinazolines as Dual Toll-like Receptor (TLR) 7/8 Modulators for the Treatment of Hepatitis B Virus” (J Med Chem, 2018)
Active and inactive are the calls of the source. No cut-off for these calls is given here.

How the values were obtained:
[1] = test system: Cynomolgus monkey; assay: Induction of G-CSF in cynomolgus monkey plasma at 1 mg/kg, po after 24 hrs by Luminex assay (reference value: 85 pg/ml); type: functional, organism-based; conditions: Macaca fascicularis
Procedure, shortened: (§1)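 Healthy cynomolgus monkeys given single oral doses of 1, 3, 9 and 30 mg/kg, with a 2-week wash-out planned between doses. Systemic cytokine levels in plasma were sampled at 0.5, 1, 2, 4, 9 and 24 h postdose.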

[2] = test system: Cynomolgus monkey; assay: Anti-inflammatory activity in cynomolgus monkey plasma assessed as IL-10 levels at 30 mg/kg, po after 24 hrs by Luminex assay (reference value: 195 pg/ml); type: functional, Macaca fascicularis
[3] = test system: Cynomolgus monkey; assay: Activation of Kupffer cells in cynomolgus monkey liver at 30 mg/kg, po after 72 hrs by CD68 staining-based immunohistochemical analysis; type: functional, organism-based; conditions: Macaca fascicularis
Procedure, shortened: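 Three 2.5-year-old male naive cynomolgus monkeys were dosed orally at 30 mg/kg and euthanized 72 h later. FFPE liver sections were stained for CD68 by IHC, alongside sections from unrelated control animals. Positive cells were counted over a 30 mm² area and expressed per mm². Statistics used a one-tailed t test with Welch correction.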

[4] = test system: Cynomolgus monkey; assay: Induction of IFNalpha levels in cynomolgus monkey plasma at 30 mg/kg, po after 24 hrs by ELISA; type: functional, Macaca fascicularis; procedure, shortened: as §1
[5] = test system: Cynomolgus monkey; assay: Upregulation of Tlr7 expression in cynomolgus monkey plasma at 30 mg/kg, po after 24 hrs by Fluidigm RT-qPCR analysis (reference value: 1.8); type: functional, Macaca fascicularis
[6] = test system: Liver; assay: Proinflammatory activity in C57BL/6J mouse liver assessed as IL-6 levels at 0.3 mg/kg, po by multiplex assay (reference value: 10 pg/g); type: functional, organism-based
[7] = test system: Liver; assay: Upregulation of IP-10 mRNA expression levels in C57BL/6J mouse liver at 30 mg/kg, po by RT-qPCR analysis (reference value: 1); type: functional
[8] = Cmax in C57BL/6J mouse liver at 0.3 mg/kg, po by LC-MS analysis; type: ADME, organism-based; design: dose 0.3 mg/kg, route oral
Procedure, shortened: (§2)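 Healthy C57BL/6 mice, groups of 15, given a single oral dose (0.3, 1, 3, 10 or 30 mg/kg) in 20% HP-β-CD. Blood drawn at 0.5 h. Three mice per group sacrificed at 0.5, 1, 2, 4 or 7 h, and compound in plasma and liver measured by LC−MS. Values rounded to whole numbers.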

[9] = test system: Liver; assay: Proinflammatory activity in C57BL/6J mouse liver assessed as CXCL-1 levels at 3 mg/kg, po by multiplex assay (reference value: 25 pg/g); type: functional
[10] = Cmax in C57BL/6J mouse liver at 30 mg/kg, po by LC-MS analysis; type: ADME, organism-based; design: dose 30 mg/kg, route oral; procedure, shortened: as §2
[11] = test system: Plasma; assay: Proinflammatory activity in C57BL/6J mouse plasma assessed as IL-1beta levels at 3 mg/kg, po by multiplex assay (reference value: 60 pg/ml); type: functional
[12] = Cmax in cynomolgus monkey plasma at 1 mg/kg, po by LC-MS analysis; type: ADME, organism-based, Macaca fascicularis; design: dose 1 mg/kg, route oral
Procedure, shortened: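 Healthy cynomolgus monkeys received oral doses of 1, 3, 9 and 30 mg/kg, with a 2-week wash-out between doses. Systemic compound concentrations by LC−MS at 0.25, 0.5, 1, 2, 4, 8 and 24 h postdose.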

[13] = biological target: T1, TLR7 and TLR8 (Homo sapiens) (UniProt Q9NYK1+Q9NR97); assay: Agonist activity at TLR7/8 in human PBMCs co-cultured with primary human hepatocytes infected with HBV genotype C for 12 days assessed as increase in IL-1Ra levels up to 5 uM measured after 42 days
T1 sequence (Q9NR97 whole entry, looked up): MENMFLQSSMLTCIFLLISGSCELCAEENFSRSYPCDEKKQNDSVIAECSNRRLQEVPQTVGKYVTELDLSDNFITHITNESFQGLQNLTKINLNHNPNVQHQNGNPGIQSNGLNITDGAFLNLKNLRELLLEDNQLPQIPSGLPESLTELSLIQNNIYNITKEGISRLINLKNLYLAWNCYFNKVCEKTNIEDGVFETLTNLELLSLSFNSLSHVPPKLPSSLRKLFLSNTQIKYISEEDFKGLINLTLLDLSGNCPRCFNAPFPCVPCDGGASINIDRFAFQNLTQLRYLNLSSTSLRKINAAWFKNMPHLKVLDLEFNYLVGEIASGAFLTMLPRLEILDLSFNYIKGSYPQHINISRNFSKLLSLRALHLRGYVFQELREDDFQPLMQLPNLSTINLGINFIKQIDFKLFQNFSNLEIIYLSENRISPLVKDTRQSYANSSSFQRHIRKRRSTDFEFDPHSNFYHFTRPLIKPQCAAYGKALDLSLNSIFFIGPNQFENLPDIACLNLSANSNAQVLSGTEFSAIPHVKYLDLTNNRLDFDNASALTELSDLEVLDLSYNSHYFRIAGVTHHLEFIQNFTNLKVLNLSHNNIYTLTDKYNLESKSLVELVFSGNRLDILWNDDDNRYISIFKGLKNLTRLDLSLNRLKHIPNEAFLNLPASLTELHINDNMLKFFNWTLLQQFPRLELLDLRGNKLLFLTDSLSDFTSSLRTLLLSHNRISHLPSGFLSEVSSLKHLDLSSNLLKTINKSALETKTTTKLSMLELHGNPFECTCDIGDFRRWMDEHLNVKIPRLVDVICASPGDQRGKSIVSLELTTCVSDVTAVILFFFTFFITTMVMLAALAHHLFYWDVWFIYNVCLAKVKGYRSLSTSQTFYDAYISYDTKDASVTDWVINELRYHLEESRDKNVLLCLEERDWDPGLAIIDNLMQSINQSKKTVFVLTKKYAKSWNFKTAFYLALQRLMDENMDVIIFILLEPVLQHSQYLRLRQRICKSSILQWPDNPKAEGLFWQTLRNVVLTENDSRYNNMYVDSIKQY
T1 sequence (Q9NYK1 whole entry, looked up): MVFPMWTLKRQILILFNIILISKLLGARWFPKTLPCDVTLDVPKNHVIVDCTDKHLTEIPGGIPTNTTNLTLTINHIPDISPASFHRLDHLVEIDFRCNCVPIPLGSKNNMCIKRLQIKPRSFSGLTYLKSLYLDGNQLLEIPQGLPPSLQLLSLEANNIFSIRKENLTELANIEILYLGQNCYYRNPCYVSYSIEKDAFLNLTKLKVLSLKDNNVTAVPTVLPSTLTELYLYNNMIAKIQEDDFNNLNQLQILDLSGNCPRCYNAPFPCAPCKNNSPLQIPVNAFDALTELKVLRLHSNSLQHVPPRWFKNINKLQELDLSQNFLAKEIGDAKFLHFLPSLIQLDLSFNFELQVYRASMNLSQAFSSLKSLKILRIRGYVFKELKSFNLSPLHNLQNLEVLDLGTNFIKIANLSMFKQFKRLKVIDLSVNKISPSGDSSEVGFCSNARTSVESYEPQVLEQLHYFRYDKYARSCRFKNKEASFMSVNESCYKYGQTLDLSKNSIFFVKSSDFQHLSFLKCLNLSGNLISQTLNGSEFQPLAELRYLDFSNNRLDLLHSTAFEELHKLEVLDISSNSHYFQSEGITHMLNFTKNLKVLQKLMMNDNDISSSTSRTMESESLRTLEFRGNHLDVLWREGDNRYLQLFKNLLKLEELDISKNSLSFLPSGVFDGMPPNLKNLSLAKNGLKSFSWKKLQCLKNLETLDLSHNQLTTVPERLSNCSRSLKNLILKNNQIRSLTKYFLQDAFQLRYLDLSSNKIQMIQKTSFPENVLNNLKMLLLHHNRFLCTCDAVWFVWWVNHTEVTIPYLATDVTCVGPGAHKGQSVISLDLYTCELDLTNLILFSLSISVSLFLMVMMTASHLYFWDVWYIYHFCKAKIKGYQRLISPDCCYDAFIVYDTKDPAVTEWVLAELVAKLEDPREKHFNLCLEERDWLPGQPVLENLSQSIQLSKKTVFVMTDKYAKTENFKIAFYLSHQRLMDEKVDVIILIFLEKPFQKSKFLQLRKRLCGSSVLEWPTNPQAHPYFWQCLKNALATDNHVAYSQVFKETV

[14] = test system: Liver; assay: Proinflammatory activity in C57BL/6J mouse liver assessed as TNFalpha levels at 1 mg/kg, po by multiplex assay (reference value: 15 pg/g); type: functional, organism-based
[15] = test system: Cynomolgus monkey; assay: Proinflammatory activity in cynomolgus monkey plasma assessed as IL-6 levels at 3 mg/kg, po after 24 hrs by Luminex assay (reference value: 80 pg/ml); type: functional, Macaca fascicularis
[16] = test system: Cynomolgus monkey; assay: Induction of ISG response in cynomolgus monkey plasma assessed as upregulation of Isg15 mRNA expression at 3 mg/kg, po after 24 hrs by Fluidigm RT-qPCR analysis (reference value: 1); type: functional, Macaca fascicularis
Procedure, shortened: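 Cynomolgus monkeys, single oral doses of 1, 3, 9 and 30 mg/kg with a planned 2-week wash-out between doses. Systemic ISG (ISG15, Mx1, OAS1) mRNA was measured by Fluidigm RT-qPCR at 1, 2, 4, 8 and 24 h postdose.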

[17] = test system: Plasma; assay: Proinflammatory activity in C57BL/6J mouse plasma assessed as CXCL-1 levels at 0.3 mg/kg, po by multiplex assay (reference value: 230 pg/ml); type: functional
[18] = test system: Cynomolgus monkey; assay: Toxicity in cynomolgus monkey assessed as change in body weight up to 30 mg/kg, po; type: organism-based, Macaca fascicularis; conditions: in vivo
[19] = test system: Cynomolgus monkey; assay: Effect on cytokine profile in cynomolgus monkey plasma assessed as IP10 levels at 30 mg/kg, po after 24 hrs by Luminex assay (reference value: 18.5 pg/ml); type: functional, Macaca fascicularis; procedure, shortened: as §1
[20] = test system: Plasma; assay: Induction of IFNalpha levels in C57BL/6J mouse plasma at 1 mg/kg, po by ELISA; type: functional
[21] = test system: Plasma; assay: Proinflammatory activity in C57BL/6J mouse plasma assessed as CXCL-1 levels at 10 mg/kg, po by multiplex assay (reference value: 230 pg/ml); type: functional
[22] = test system: Plasma; assay: Proinflammatory activity in C57BL/6J mouse plasma assessed as TNFalpha levels at 30 mg/kg, po by multiplex assay (reference value: 70 pg/ml); type: functional
[23] = test system: Cynomolgus monkey; assay: Anti-inflammatory activity in cynomolgus monkey plasma assessed as IL-10 levels at 9 mg/kg, po after 24 hrs by Luminex assay (reference value: 195 pg/ml); type: functional, Macaca fascicularis
[24] = test system: Liver; assay: Proinflammatory activity in C57BL/6J mouse liver assessed as TNFalpha levels at 30 mg/kg, po by multiplex assay (reference value: 15 pg/g); type: functional
[25] = Stability in human hepatocytes assessed compound turnover at 1 uM after 60 mins; type: ADME, cell-based, Hepatocyte; conditions: read-out: Drug metabolism
[26] = Cmax in C57BL/6J mouse liver at 1 mg/kg, po by LC-MS analysis; type: ADME, organism-based; design: dose 1 mg/kg, route oral; procedure, shortened: as §2
[27] = biological target: T1, TLR7 and TLR8 (Homo sapiens); assay: Agonist activity at TLR7/8 in human PBMCs co-cultured with primary human hepatocytes infected with HBV genotype C for 12 days assessed as increase in IL-1beta levels up to 5 uM measured after 42 days
[28] = Cytotoxicity against HEK293 cells assessed as reduction in cell viability after 6 hrs by ATP lite assay; type: cell-based; conditions: human
[29] = test system: Cynomolgus monkey; assay: Upregulation of Tlr7 expression in cynomolgus monkey plasma at 3 mg/kg, po after 24 hrs by Fluidigm RT-qPCR analysis (reference value: 1.8); type: functional, Macaca fascicularis
[30] = test system: Cynomolgus monkey; assay: Effect on cytokine profile in cynomolgus monkey plasma assessed as IP10 levels at 1 mg/kg, po after 24 hrs by Luminex assay (reference value: 18.5 pg/ml); type: functional, Macaca fascicularis; procedure, shortened: as §1
[31] = Protein binding in dog plasma fraction at 5 uM after 4.5 hrs LC-MS/MS-based rapid equilibrium dialysis method; type: ADME, cell-free, Canis lupus familiaris; conditions: read-out: PPB (converted)
[32] = test system: Cynomolgus monkey; assay: Proinflammatory activity in cynomolgus monkey plasma assessed as TNFalpha levels at 1 mg/kg, po after 24 hrs by Luminex assay (reference value: 285 pg/ml); type: functional, organism-based; conditions: Macaca fascicularis

In the case of `CCC[C@@H](CCO)Nc1nc(N)nc2c(F)cccc12`, the Activity [1] is reported as “Below limit of detection”, the Activity [2] is reported as 9135 pg/mL and the Activity [3] is reported as “Active”. The Activity [4] was over 51200 pg/mL, the “fold change (FC)” value [5] was 4.2 and the Activity [6] was “Below limit of detection”. The “fold change (FC)” value [7] was 1180, the Cmax [8] was 32 ng/g and the Activity [9] was 35575 pg/g. It also gave a Cmax [10] of 7610 ng/g, an Activity [11] of 40 pg/mL and a Cmax [12] of 38 ng/mL. The Activity [13] was “Active”, the Activity [14] was “Below limit of detection” and the Activity [15] was 200 pg/mL. The “fold change (FC)” value [16] was 145, the Activity [17] was 2180 pg/mL and the Activity [18] was “Non-Toxic”. The Activity [19] was 8195 pg/mL, the Activity [20] was 180 pg/mL and the Activity [21] was over 10000 pg/mL. It also gave an Activity [22] of over 10000 pg/mL, an Activity [23] of 3785 pg/mL and an Activity [24] of 13600 pg/g. For the same molecule, the metabolised at 1 h, 1 µM [25] was 35%, the Cmax [26] was 188 ng/g and the Activity [27] was “Active”. For the same molecule, the CC50 at 6 h [28] was over 24 µM, the “fold change (FC)” value [29] was 5.1 and the Activity [30] was 1690 pg/mL. The fraction unbound at 4.5 h, 5 µM [31] was 0.59 and the Activity [32] was “Below limit of detection”.
